Compounds with a hit are over-represented: about 2.7% of the library has one in this group of screens.
ARFGAP1 inh: inhibitors of rat ARFGAP1 GAP activity, primary screen, biochemical, fluorescence polarization, GDP tracer; inhibition, % at 16.5 µM; Arfgap1-stimulated ARF1 GTP hydrolysis, GDP FP detection; hit rate 0.26% among 360,000;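 active = inhibition above a per-plate limit, mean inhibition of low control wells plus 3 SD, cut at about 25% in these data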
Target sequence (Q62848 1-136 limits assumed): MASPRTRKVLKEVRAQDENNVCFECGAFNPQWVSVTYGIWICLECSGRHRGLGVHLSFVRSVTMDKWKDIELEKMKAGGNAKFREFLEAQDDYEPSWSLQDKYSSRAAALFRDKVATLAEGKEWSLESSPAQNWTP
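material = rat Arfgap1 catalytic domain, aa 1-136 | also added = human ARF1(Δ1-17)-GTP substrate | compound dosing = one concentration, 16.5 µM, DMSO 1.26% | times = GTP hydrolysis reaction 2 h at 25 °C | measured by = FP, GDP Alexa 633 tracer displaced from anti-GDP antibody, 620/688 nm | evaluation = percent inhibition of Arfgap1-stimulated GTP hydrolysis | replication = single well per compound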
PAFAH2 FP inh: PAFAH2 enzyme inhibitors, primary screen, biochemical, fluorescence polarization, human | inhibition, % at 3.39 µM | Platelet-activating factor acetylhydrolase 2, cytoplasmic (Homo sapiens), Q99487 | recombinant PAFAH2, FP-rhodamine activity probe | hit rate 0.99% among 340,000;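 active = inhibition above the mean over all tested compounds plus 3 SD, cut at about 30% in these data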;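 note: inhibitors block probe labeling of enzyme so polarization drops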
PAFAH1B2 inh: PAFAH1B2 enzyme inhibitors, primary screen, biochemical, fluorescence polarization, human; Platelet-activating factor acetylhydrolase IB subunit alpha2 (Homo sapiens), P68402; recombinant PAFAH1B2, FP-rhodamine activity probe; inhibition, % at 3.39 µM; hit rate 1.2% among 340,000;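 active = inhibition above the mean of all tested compounds plus 3 SD, cut at about 24% in these data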
Target sequence (P68402 whole entry, looked up): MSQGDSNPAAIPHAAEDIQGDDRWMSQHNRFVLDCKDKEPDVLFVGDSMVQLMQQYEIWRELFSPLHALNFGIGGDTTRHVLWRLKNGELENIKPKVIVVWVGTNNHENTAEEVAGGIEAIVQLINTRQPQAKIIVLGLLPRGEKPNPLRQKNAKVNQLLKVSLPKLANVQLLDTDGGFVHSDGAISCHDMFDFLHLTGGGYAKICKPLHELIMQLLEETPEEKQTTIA
ASAP1 inh: inhibitors of human ASAP1 ArfGAP activity, primary screen, biochemical, fluorescence polarization. Arf-GAP with SH3 domain, ANK repeat and PH domain-containing protein 1 (Homo sapiens), …. ASAP1-stimulated ARF1 GTP hydrolysis, GDP FP detection. inhibition, % at 16.5 µM. hit rate 0.19% among 360,000; in the data active = inhibition above about 25%
PAFAH1B3 inh: PAFAH1B3 enzyme inhibitors, primary screen, biochemical, fluorescence polarization, human | hit rate 0.28% among 340,000 | inhibition, % at 3.39 µM | recombinant PAFAH1B3, FP-rhodamine probe | Platelet-activating factor acetylhydrolase IB subunit alpha1 (Homo sapiens), Q15102;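 active = inhibition above the screen-wide average of all tested compounds plus 3 SD, cut at about 25% in these data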
Target sequence (Q15102 whole entry, looked up): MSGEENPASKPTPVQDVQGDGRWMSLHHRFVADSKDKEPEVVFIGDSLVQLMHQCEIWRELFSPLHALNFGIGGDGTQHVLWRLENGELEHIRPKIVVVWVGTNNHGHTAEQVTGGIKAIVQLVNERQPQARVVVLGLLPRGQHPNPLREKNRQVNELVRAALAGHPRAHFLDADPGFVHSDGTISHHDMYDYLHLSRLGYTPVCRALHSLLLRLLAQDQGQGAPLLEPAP
pPAFAH inh: pPAFAH enzyme inhibitors, primary screen, biochemical, fluorescence polarization, human; Platelet-activating factor acetylhydrolase (Homo sapiens), Q13093; recombinant pPAFAH, FP-rhodamine probe fluorescence polarization; inhibition, % at 3.39 µM; hit rate 1.5% among 330,000;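 active = inhibition above the mean inhibition across the screen plus 3 SD, cut at about 25% in these data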;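 note: inhibitors block binding of the rhodamine activity-based probe so polarization drops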
Each line names hits and unclear results; the compound was inactive in the other large screens.

O=C(NCC(c1ccco1)N1CCCCC1)c1ccc(S(=O)(=O)Nc2ccccc2)cc1 (stereo not given)	pPAFAH inh 30.4
O=[N+]([O-])c1cc(C(F)(F)F)ccc1Sc1nccn1Cc1ccccc1	PAFAH1B2 inh 70
O=C(O)c1ccc(Cl)c(S(=O)(=O)N(Cc2ccccc2)c2ccc(F)cc2)c1	PAFAH1B2 inh 33
O=c1oc(-c2cccs2)nc2sc3c(c12)CCCCC3	none
COc1ccc(S(=O)(=O)Nc2ccc3c(c2)C(=O)N([C@@H](C)CO)C[C@H](C)[C@H](CN(C)S(=O)(=O)c2ccc(F)cc2)O3)cc1	PAFAH1B2 inh 39.0
Cc1ccc(OCC(O)CNC(=O)c2ccccc2C(=O)O)cc1 (stereo not given)	none
CC1=NN(c2nc(-c3ccc(F)cc3)cs2)C(=O)C1	pPAFAH inh 30.3 (no result: ARFGAP1 inh, ASAP1 inh)
CN(C)S(=O)(=O)c1ccc(Cl)c(C(=O)NNC(=O)c2ccc3c(c2)OCO3)c1	none
C[C@@H]1ON(C)[C@H]2C[C@H]3c4cc(-c5ccc(F)cc5)ccc4CCN3C[C@@H]12	none (no result: PAFAH2 FP inh, PAFAH1B2 inh, PAFAH1B3 inh, pPAFAH inh)
C=CCn1c(SCC(=O)c2ccc(O)c(O)c2)nnc1-c1ccc(OC)cc1	pPAFAH inh 30
CCOC(=O)C1=C(C(=O)OCC)C2N(Cc3ccccc3)c3ccccc3[C@@]23C[C@@H](C(=O)OC)N(S(=O)(=O)c2ccc(C(F)(F)F)cc2)C3=N1 (stereo not given in full)	none (no result: PAFAH2 FP inh, PAFAH1B2 inh, PAFAH1B3 inh, pPAFAH inh)
COC(=O)C(=O)C/C(=N/Nc1ncnc2ccccc12)c1ccc(Cl)cc1	none
COc1cc(/C=C2\SC(=O)N(c3cccc(Cl)c3)C2=O)cc([N+](=O)[O-])c1O	PAFAH2 FP inh 52.5 (no result: pPAFAH inh)
CCCc1cc(=O)[nH]c(SCC(=O)Nc2ccc(C)cc2)n1	none
NC(=O)CC(NC(=O)Cc1ccc(Br)cc1)c1ccc(N2CCC(Br)CC2)c([N+](=O)[O-])c1 (stereo not given)	pPAFAH inh 26.1
O=C(Nc1ccc(N2CCOCC2)cc1)c1ccc2nc(-c3ccco3)c(-c3ccco3)nc2c1	none
C=CCn1c(SCC(=O)c2ccc(O)c(O)c2)nnc1-c1cccc(OC)c1	pPAFAH inh 28
O=C(CNC(=O)c1ccco1)OCc1ccccc1F	none
Cc1nc2c(C(=O)NCCC(C)C)c[nH]n2c(=O)c1Cc1ccccc1F	pPAFAH inh 30.8
Cc1ccc(NS(=O)(=O)c2cc(OCC(N)=O)c(C)cc2Cl)cc1	none
CSc1nc(N)nc(SCCS(=O)(=O)c2ccc(Cl)cc2)c1C#N	PAFAH1B2 inh 25.3
O=C(CSc1ccccc1)Nc1nc2ccccc2[nH]1	none
O=C(O)c1ccc(NS(=O)(=O)c2ccc(Cl)c(Cl)c2)cc1O	PAFAH1B2 inh 33
O=C1C(=O)N2C(=C1C(=O)N1CCCCCC1)c1ccccc1CC21CCCC1	PAFAH1B2 inh 56.9
C=C1C(=O)C23C(O)C1CCC2C12COC3(O)C(O)C1C(C)(C)CCC2O (stereo not given)	none (no result: PAFAH2 FP inh, PAFAH1B2 inh, PAFAH1B3 inh, pPAFAH inh)
CCOc1cc(/C=C2\N=C(SCC)SC2=O)cc([N+](=O)[O-])c1OC(C)=O	PAFAH2 FP inh 53.4, PAFAH1B2 inh 24.4
C[C@H](CO)N1C[C@H](C)[C@H](CN(C)Cc2ccc(-c3ccccc3)cc2)Oc2ccc(NS(=O)(=O)c3ccccc3)cc2CC1=O	pPAFAH inh 34.0 (no result: ARFGAP1 inh, ASAP1 inh)
COc1ccc(Cc2nnc(SCC(=O)c3ccc4c(c3)NC(=O)CO4)o2)cc1	none
N#CC(CC(=O)c1ccc(F)cc1)c1ccc2c(c1)OCO2 (stereo not given)	none
Cc1cc2oc(=O)cc(CN(C)Cc3cccc(F)c3)c2cc1C	none
CC1CC(C)CN(CCCNC(=O)C2CCC(=O)N2C2CCCC2)C1 (stereo not given)	ARFGAP1 inh 32
COc1ccc(-c2ccccc2C2Cc3nnccc3CN2)cc1 (stereo not given)	none (no result: PAFAH2 FP inh, PAFAH1B2 inh, PAFAH1B3 inh, pPAFAH inh)
O=C1c2cccc(O)c2C(=O)c2c(O)cc(CO)cc21	none (no result: ARFGAP1 inh, PAFAH2 FP inh, PAFAH1B2 inh, ASAP1 inh, PAFAH1B3 inh)
C/C=C/C=C/[C@H]1Cc2cc(O)cc(O)c2O1	pPAFAH inh 35.8 (no result: ARFGAP1 inh, PAFAH2 FP inh, PAFAH1B2 inh, ASAP1 inh, PAFAH1B3 inh)
CC(OC(=O)c1ccc(-n2cnnn2)cc1)C(=O)Nc1ccc(F)c(F)c1F (stereo not given)	none
CCC(OC(=O)c1nsc(Cl)c1Cl)C(=O)NCCc1ccccc1 (stereo not given)	pPAFAH inh 25
Cc1[nH]c2ccccc2c1CC(=O)Nc1ccc(Nc2cccnc2)c(-c2ccc(OC(F)(F)F)cc2)c1	none (no result: PAFAH2 FP inh, PAFAH1B2 inh, PAFAH1B3 inh, pPAFAH inh)
CCCCc1nnc(SCC(=O)Nc2nccs2)n1CC	none
Cc1[nH]c2ccccc2c1C(=O)c1c(N)[nH]c(C(=O)c2ccc(Br)cc2)c1-c1ccc(Br)cc1	none (no result: PAFAH2 FP inh, PAFAH1B2 inh, PAFAH1B3 inh, pPAFAH inh)
CSc1ccc(CN(C)C(=O)c2ccc(S(=O)(=O)Nc3ccccc3)cc2)cc1	pPAFAH inh 32
CCc1cc2c(nc1CC)CCCN2Cc1ccccc1C(F)(F)F	none (no result: PAFAH2 FP inh, PAFAH1B2 inh, PAFAH1B3 inh, pPAFAH inh)
Cc1ccc(SCC(=O)NCC2CCCO2)cc1 (stereo not given)	PAFAH1B2 inh 24.6
O=C(O/N=C1/CCSc2ccccc21)c1ccccc1	PAFAH2 FP inh 40.8
Cc1ccc(C)n1-c1sc2c(c1C(=O)O)CCCC2	pPAFAH inh 26
Cc1ccc(C(=O)CCC(=O)OCC(=O)Nc2ccccc2SCC#N)cc1	pPAFAH inh 27
Cc1cc(O)c2c(c1)C(=O)c1cc(O)cc(O)c1C2=O	pPAFAH inh 30
CC(=O)N1CCN(c2ccc(OC[C@H]3CO[C@](Cn4ccnc4)(c4ccc(Cl)cc4Cl)O3)cc2)CC1	pPAFAH inh 25.5
Cc1ccc(-n2c(O)c(/C=N/Nc3ccc(S(=O)(=O)N4CCOCC4)cc3[N+](=O)[O-])c3ccccc3c2=O)c(C)c1	PAFAH2 FP inh 33.9, PAFAH1B2 inh 63.9
CC12CC3CC(C)(C1)CC(C(=O)N1CCN(C(=O)c4ccco4)CC1)(C3)C2	PAFAH1B2 inh 35.5
C[C@@H]1CCCCO[C@@H](CN(C)C(=O)Nc2ccc(C(F)(F)F)cc2)[C@@H](C)CN([C@H](C)CO)C(=O)c2cc(NS(=O)(=O)c3ccc(Cl)cc3)ccc2O1	none (no result: PAFAH2 FP inh, PAFAH1B2 inh, PAFAH1B3 inh, pPAFAH inh)
CC1CC(NS(=O)(=O)c2cccs2)CC(C)(C)C1 (stereo not given)	PAFAH1B2 inh 28.8
CCc1cc2c(CN(C)Cc3ccccc3F)cc(=O)oc2cc1O	PAFAH1B2 inh 28
Cc1cc(F)ccc1C(O)c1ncc(-c2cccc3ccccc23)[nH]1 (stereo not given)	none (no result: PAFAH2 FP inh, PAFAH1B2 inh, PAFAH1B3 inh, pPAFAH inh)
O=C(O)c1cccc(S(=O)(=O)N(Cc2ccccc2)c2ccccc2)c1	PAFAH1B2 inh 26
CCC(CO)Oc1cc(NCc2ccc(Cl)cc2)c2ncn(C(C)C)c2c1 (stereo not given)	PAFAH1B2 inh 28.3
COC(C[C@H]1O[C@@H]1C(=O)[C@H](C)OCc1ccccc1)OC	none
Cc1cc2c(c(=O)o1)[C@@]1(C(=O)N(C)c3c(Br)cccc31)C1=C(CCCC1=O)O2	none (no result: PAFAH2 FP inh, PAFAH1B2 inh, PAFAH1B3 inh, pPAFAH inh)

From PubChem
